Test results as given in ChEMBL document CHEMBL5131562, “1,3-Dioxane-Linked Novel Bacterial Topoisomerase Inhibitors: Expanding Structural Diversity and the Antibacterial Spectrum” (ACS Med Chem Lett, 2022).
Values after ≈ are worked out from the molar mass of the structure shown.

How the values were obtained:
Neisseria gonorrhoeae [1] = assay: Antimicrobial activity against wild type Neisseria gonorrhoeae P strain incubated for 20 to 24 hrs by CLSI protocol based broth microdilution method; type: functional; details: time 20-24 hrs
DNA gyrase = DNA gyrase (Staphylococcus aureus, UniProt P0A0K8+P20831); assay: Inhibition of Staphylococcus aureus DNA gyrase supercoiling activity incubated for 25 min by ethidium bromide/bromophenol blue staining based agarose gel electrophoresis analysis; type: protein-complex assay
Staphylococcus aureus [2] = assay: Antibacterial activity against Staphylococcus aureus ATCC 29213 by CLSI method; type: functional
Neisseria gonorrhoeae [3] = assay: Antimicrobial activity against wild type Neisseria gonorrhoeae V strain harbouring type 2 topoisomerase GyrA S91F, D95G and ParC S87R mutant incubated for 20 to 24 hrs by CLSI protocol based broth microdilution method; type: functional; details: time 20-24 hrs
Neisseria gonorrhoeae [4] = assay: Antimicrobial activity against Neisseria gonorrhoeae K strain harbouring type 2 topoisomerase GyrA S91F, D95N and ParC S87R, S88P mutant incubated for 20 to 24 hrs by CLSI protocol based broth microdilution method; type: functional; details: time 20-24 hrs
Staphylococcus aureus [5] = assay: Antibacterial activity against Staphylococcus aureus harbouring GyrA D83N mutant by CLSI method; type: functional
Staphylococcus aureus [6] = assay: Selectivity ratio of IC50 for inhibition of Staphylococcus aureus DNA topoisomerase 4 decatenation activity to IC50 for inhibition of Staphylococcus aureus DNA gyrase supercoiling activity
[7] = Cytotoxicity activity against human K562 cells assessed as inhibition of cellular growth; type: toxicity, cell-based
How it was run: (§1)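 Human K562 leukemia cells were tested alongside K/VP.5, an etoposide-resistant clonal subline derived from them that has reduced levels of human topoisomerase IIα. Cell growth inhibition was expressed as an IC50.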

Neisseria gonorrhoeae [8] = assay: Antimicrobial activity against wild type Neisseria gonorrhoeae F strain incubated for 20 to 24 hrs by CLSI protocol based broth microdilution method; type: functional; details: time 20-24 hrs
Staphylococcus aureus [9] = assay: Antibacterial activity against cystic fibrosis isolate Staphylococcus aureus by CLSI method; type: functional
Staphylococcus aureus [10] = assay: Antibacterial activity against methicillin-resistant Staphylococcus aureus USA300 by CLSI method; type: functional
Neisseria gonorrhoeae [11] = assay: Antimicrobial activity against wild type Neisseria gonorrhoeae ATCC 49226 incubated for 20 to 24 hrs by CLSI protocol based broth microdilution method; type: functional; details: time 20-24 hrs
Neisseria gonorrhoeae [12] = assay: Antimicrobial activity against wild type Neisseria gonorrhoeae Y strain harbouring type 2 topoisomerase GyrA S91F, D95G and ParC S87R mutant incubated for 20 to 24 hrs by CLSI protocol based broth microdilution method; type: functional; details: time 20-24 hrs
[13] = Metabolic stability in mouse liver microsomes assessed as half life; type: ADME, Microsome
[14] = target: Voltage-gated inwardly rectifying potassium channel KCNH2 (Homo sapiens, UniProt Q12809); assay: Inhibition of hERG cardiac ion channel; type: toxicity
How it was run: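 hERG channel inhibition was run by a contract lab. […] Determinations were made in duplicate or triplicate (n = 2 or 3).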

Neisseria gonorrhoeae [15] = assay: Antimicrobial activity against wild type Neisseria gonorrhoeae O strain incubated for 20 to 24 hrs by CLSI protocol based broth microdilution method; type: functional; details: time 20-24 hrs
Staphylococcus aureus [16] = assay: Antibacterial activity against Staphylococcus aureus 3527 by CLSI method; type: functional
Neisseria gonorrhoeae [17] = assay: Antimicrobial activity against Neisseria gonorrhoeae G strain harbouring type 2 topoisomerase GyrA S91F and ParE G410V mutant incubated for 20 to 24 hrs by CLSI protocol based broth microdilution method; type: functional; details: time 20-24 hrs
Topoisomerase IV = Topoisomerase IV (Staphylococcus aureus, UniProt P0C1S7+P0C1U9); assay: Inhibition of Staphylococcus aureus DNA topoisomerase 4 decatenation activity using kDNA as substrate incubated for 10 to 20 min by ethidium bromide/bromophenol blue staining based agarose gel electrophoresis analysis; type: protein-complex assay
[18] = Cytotoxicity activity against human K/VP.5 cells assessed as inhibition of cellular growth; type: toxicity, cell-based; how it was run: as §1
Neisseria gonorrhoeae [19] = assay: Antimicrobial activity against Neisseria gonorrhoeae L strain harbouring type 2 topoisomerase GyrA S91F,D95N and ParC D86N,S88P mutant incubated for 20 hrs by agar dilution method; type: functional
Neisseria gonorrhoeae [20] = assay: Antimicrobial activity against Neisseria gonorrhoeae M strain harbouring type 2 topoisomerase GyrA S91F,D95G mutant incubated for 20 hrs by agar dilution method; type: functional

SMILES	MIC (Neisseria gonorrhoeae [1]) [µg/mL]	IC50 (DNA gyrase) [µM]	MIC (Staphylococcus aureus [2]) [µg/mL]	MIC (Neisseria gonorrhoeae [3]) [µg/mL]	MIC (Neisseria gonorrhoeae [4]) [µg/mL]	MIC (Staphylococcus aureus [5]) [µg/mL]	Ratio IC50 (Staphylococcus aureus [6])	IC50 [7] [µM]	MIC (Neisseria gonorrhoeae [8]) [µg/mL]	MIC (Staphylococcus aureus [9]) [µg/mL]	MIC (Staphylococcus aureus [10]) [µg/mL]	MIC (Neisseria gonorrhoeae [11]) [µg/mL]	MIC (Neisseria gonorrhoeae [12]) [µg/mL]	half-life [13] [min]	IC50 [14] [µM]	MIC (Neisseria gonorrhoeae [15]) [µg/mL]	MIC (Staphylococcus aureus [16]) [µg/mL]	MIC (Neisseria gonorrhoeae [17]) [µg/mL]	IC50 (Topoisomerase IV) [µM]	IC50 [18] [µM]	further results
O=c1ccc2ccc(F)c3c2n1CC3C[C@H]1OC[C@H](NCc2cc3c(cn2)OCCC3)CO1 (some centres not stated)	1 (≈ 2.21 µM)	0.58	≤ 0.25	≤ 0.03	0.5 (≈ 1.11 µM)	2 (≈ 4.43 µM)	5	109	≤ 0.03	≤ 0.25	0.5 (≈ 1.11 µM)	0.25 (≈ 0.554 µM)	≤ 0.03	3.64	53	0.5 (≈ 1.11 µM)	0.5 (≈ 1.11 µM)	2 (≈ 4.43 µM)	2.9	85	
O=C(O)c1cn(C2CC2)c2cc(N3CCNCC3)c(F)cc2c1=O [CIPROFLOXACIN]																					MIC (Neisseria gonorrhoeae [19]): > 8 µg/mL; MIC (Neisseria gonorrhoeae [20]): 2 µg/mL (≈ 6.04 µM)
O=C1COc2ccc(CN[C@H]3CO[C@H](CC4Cn5c(=O)ccc6ncc(F)c4c65)OC3)nc2N1 (some centres not stated)	2 (≈ 4.28 µM)	4.2	2 (≈ 4.28 µM)	0.5 (≈ 1.07 µM)	1 (≈ 2.14 µM)	8 (≈ 17.1 µM)	0.33	> 200	0.12 (≈ 0.257 µM)	2 (≈ 4.28 µM)	1 (≈ 2.14 µM)	1 (≈ 2.14 µM)	1 (≈ 2.14 µM)	66.3	97	1 (≈ 2.14 µM)	2 (≈ 4.28 µM)	2 (≈ 4.28 µM)	1.4	> 200	
COc1ccc2ncc(F)c(C[C@H](O)[C@H]3OC[C@H](NC(=O)c4ccc5c(c4)OCCO5)CO3)c2n1	> 16	0.23	0.25 (≈ 0.515 µM)	0.25 (≈ 0.515 µM)	> 16	2 (≈ 4.12 µM)	7.6	1.6	0.25 (≈ 0.515 µM)	0.25 (≈ 0.515 µM)	0.25 (≈ 0.515 µM)	4 (≈ 8.24 µM)	0.5 (≈ 1.03 µM)	14.2	> 100	> 16	0.25 (≈ 0.515 µM)	> 16	1.7	6	
